Source: ChEMBL document CHEMBL3763072, “Structure activity relationship studies on chemically non-reactive glycine sulfonamide inhibitors of diacylglycerol lipase” (Bioorg Med Chem, 2016)
Blank lines part the entries; values can stand above or below the compound they belong to. Calls of active or inactive are those of the source. The rule behind the calls is not given here.

Experiments:
[1] = target: T1, Diacylglycerol lipase-alpha (Homo sapiens, UniProt Q9Y4D2); experiment: Inhibition of full length human C-terminal HA-tagged DAGLalpha expressed in HEK293 cells using DAG as substrate assessed as reduction in intracellular 2-AG level incubated for 20 mins by LC-MS analysis; type: cell-based
T1 sequence (Q9Y4D2 whole entry): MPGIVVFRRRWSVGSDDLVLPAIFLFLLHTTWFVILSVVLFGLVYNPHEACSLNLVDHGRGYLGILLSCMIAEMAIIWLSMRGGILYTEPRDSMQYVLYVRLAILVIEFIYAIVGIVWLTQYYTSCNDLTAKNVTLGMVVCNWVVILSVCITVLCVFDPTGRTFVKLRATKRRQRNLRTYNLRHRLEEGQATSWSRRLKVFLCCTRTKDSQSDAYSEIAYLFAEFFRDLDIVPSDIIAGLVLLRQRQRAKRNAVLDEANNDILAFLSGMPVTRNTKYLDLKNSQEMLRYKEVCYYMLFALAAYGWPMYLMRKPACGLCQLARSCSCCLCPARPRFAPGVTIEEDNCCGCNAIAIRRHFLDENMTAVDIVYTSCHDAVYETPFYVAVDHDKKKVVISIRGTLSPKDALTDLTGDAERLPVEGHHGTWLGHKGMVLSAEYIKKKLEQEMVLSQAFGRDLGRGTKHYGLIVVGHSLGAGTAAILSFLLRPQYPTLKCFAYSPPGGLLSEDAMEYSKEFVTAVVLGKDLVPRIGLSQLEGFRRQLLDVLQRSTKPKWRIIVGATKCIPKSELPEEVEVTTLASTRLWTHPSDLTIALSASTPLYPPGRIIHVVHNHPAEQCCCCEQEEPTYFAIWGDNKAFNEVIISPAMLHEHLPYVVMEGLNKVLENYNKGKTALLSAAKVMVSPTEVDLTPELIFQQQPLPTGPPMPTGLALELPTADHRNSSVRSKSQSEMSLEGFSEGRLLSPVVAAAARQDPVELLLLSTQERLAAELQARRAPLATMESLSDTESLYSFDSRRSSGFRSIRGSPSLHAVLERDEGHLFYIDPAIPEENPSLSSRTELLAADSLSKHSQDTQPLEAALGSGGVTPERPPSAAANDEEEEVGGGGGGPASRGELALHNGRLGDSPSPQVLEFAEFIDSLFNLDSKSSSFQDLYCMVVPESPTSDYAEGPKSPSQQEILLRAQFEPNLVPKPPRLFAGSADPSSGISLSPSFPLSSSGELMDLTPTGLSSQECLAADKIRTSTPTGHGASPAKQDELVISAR

[2] = target: T1, Diacylglycerol lipase-alpha; experiment: Inhibition of full length human C-terminal HA-tagged DAGLalpha expressed in HEK293 cell membrane using DAG as substrate incubated for 20 mins by LC-MS analysis; type: cell-based
In short: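 Cell-free DAGL-α enzyme assay run at pH 6.5. IC50 values are reported, with replicate counts (n) given per value.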

[3] = target: T2, Monoglyceride lipase (Homo sapiens) (UniProt Q99685); experiment: Inhibition of MAGL (unknown origin) at 30 uM
T2 sequence (whole entry): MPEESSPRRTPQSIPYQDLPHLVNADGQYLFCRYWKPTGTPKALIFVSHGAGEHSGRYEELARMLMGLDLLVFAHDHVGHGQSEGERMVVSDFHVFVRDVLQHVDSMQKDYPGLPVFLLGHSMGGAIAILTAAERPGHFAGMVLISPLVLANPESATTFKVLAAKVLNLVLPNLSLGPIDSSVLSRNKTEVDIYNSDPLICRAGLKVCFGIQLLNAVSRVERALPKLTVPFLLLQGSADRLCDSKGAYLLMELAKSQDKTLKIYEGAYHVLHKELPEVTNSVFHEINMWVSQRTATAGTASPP

Mus musculus [4] = experiment: In vivo inhibition of DAGLalpha in ip dosed mouse assessed as reduction in 2-AG level in liver; type: functional, organism-based
[5] = target: T3, Diacylglycerol lipase-beta (Homo sapiens, UniProt Q8NCG7); experiment: Inhibition of DAGLbeta (unknown origin)
T3 sequence (Q8NCG7 whole entry): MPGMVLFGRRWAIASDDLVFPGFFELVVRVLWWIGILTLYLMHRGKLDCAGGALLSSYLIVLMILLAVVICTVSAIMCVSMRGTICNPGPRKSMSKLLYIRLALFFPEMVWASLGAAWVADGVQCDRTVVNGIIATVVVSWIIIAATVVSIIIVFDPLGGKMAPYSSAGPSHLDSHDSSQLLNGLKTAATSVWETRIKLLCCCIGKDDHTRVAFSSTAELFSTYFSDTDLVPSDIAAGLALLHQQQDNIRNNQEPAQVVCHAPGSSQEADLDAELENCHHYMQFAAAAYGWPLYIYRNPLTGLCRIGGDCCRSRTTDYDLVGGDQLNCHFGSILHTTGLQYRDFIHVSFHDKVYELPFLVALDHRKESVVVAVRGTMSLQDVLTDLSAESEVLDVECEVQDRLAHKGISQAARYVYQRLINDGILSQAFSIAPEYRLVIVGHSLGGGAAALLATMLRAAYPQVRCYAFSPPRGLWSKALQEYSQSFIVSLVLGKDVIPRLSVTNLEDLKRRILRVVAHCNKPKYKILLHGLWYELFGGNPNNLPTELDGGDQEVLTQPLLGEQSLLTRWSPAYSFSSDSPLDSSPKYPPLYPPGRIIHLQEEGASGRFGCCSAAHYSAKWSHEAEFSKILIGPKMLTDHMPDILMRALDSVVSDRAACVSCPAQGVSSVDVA

[6] = target: T4, Diacylglycerol lipase-alpha (Homo sapiens) (UniProt Q9Y4D2); experiment: Ratio of IC50 for full length human C-terminal HA-tagged DAGLalpha expressed in HEK293 cells assessed as reduction in intracellular 2-AG level to IC50 for full length human C-terminal HA-tagged DAGLalpha expressed in HEK293 cell membrane; type: cell-based
T4 sequence (whole entry): T1 sequence (Q9Y4D2 whole entry)

[7] = Metabolic stability in human liver microsomes assessed as residual compound at 3 uM preincubated for 2 mins followed by NADPH addition measured after 10 mins by LC-MS analysis; type: ADME; settings: read-out: Stability
[8] = Metabolic stability in rat liver microsomes assessed as residual compound at 3 uM preincubated for 2 mins followed by NADPH addition measured after 10 mins by LC-MS analysis; type: ADME; settings: read-out: Stability
[9] = target: Voltage-gated inwardly rectifying potassium channel KCNH2 (Homo sapiens, UniProt Q12809); experiment: Inhibition of human ERG expressed in HEK293 cells by thallium flux assay
Sequence of Voltage-gated inwardly rectifying potassium channel KCNH2 (Q12809 whole entry): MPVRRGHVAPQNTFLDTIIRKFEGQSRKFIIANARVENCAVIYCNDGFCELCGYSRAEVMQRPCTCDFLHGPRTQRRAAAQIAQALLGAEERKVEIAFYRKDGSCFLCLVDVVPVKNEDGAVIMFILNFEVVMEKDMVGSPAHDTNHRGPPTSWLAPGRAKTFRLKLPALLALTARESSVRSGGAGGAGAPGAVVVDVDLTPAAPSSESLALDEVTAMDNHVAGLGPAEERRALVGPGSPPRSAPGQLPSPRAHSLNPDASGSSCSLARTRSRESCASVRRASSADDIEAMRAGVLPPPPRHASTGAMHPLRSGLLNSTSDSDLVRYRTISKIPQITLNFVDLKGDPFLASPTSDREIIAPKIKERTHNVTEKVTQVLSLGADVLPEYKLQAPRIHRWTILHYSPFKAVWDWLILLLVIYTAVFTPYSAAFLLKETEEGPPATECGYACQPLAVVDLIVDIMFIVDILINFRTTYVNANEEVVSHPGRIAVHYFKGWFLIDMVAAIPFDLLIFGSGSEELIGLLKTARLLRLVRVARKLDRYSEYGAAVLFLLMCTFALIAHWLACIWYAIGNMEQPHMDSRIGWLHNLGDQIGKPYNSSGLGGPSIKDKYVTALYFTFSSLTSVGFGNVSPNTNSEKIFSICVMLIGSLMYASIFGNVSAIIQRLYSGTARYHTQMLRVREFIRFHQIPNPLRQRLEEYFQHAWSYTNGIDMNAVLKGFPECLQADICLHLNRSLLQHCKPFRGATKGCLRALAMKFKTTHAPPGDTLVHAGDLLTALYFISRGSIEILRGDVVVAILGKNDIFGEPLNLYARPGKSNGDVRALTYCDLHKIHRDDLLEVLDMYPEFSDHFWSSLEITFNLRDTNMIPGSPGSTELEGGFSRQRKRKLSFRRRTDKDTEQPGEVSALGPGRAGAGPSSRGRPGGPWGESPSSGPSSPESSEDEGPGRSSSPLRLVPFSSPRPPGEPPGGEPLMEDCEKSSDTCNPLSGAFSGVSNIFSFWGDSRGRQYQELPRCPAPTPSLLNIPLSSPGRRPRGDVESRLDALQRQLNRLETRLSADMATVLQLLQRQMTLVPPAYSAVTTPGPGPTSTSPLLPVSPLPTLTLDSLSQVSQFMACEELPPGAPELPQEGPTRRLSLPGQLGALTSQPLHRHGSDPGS

Cytochrome P450 2C19 = Cytochrome P450 2C19 (Homo sapiens, UniProt P33261); experiment: Inhibition of CYP2C19 in human liver microsomes using (S)-mephenytoin as substrate incubated for 5 mins by LC-MS analysis
Sequence of Cytochrome P450 2C19 (P33261 whole entry): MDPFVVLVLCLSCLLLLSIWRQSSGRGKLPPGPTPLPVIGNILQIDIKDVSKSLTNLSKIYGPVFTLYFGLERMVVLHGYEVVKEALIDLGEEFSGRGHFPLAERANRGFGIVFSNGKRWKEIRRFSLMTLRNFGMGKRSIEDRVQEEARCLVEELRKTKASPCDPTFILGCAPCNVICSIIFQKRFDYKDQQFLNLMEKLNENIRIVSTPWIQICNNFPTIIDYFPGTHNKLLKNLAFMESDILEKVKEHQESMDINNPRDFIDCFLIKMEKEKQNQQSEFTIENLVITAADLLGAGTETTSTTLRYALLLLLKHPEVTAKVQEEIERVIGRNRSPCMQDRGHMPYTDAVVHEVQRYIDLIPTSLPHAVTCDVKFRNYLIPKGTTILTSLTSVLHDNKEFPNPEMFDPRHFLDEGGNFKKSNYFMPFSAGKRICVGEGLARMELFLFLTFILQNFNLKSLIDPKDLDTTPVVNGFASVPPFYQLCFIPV

Cytochrome P450 2C9 = Cytochrome P450 2C9 (Homo sapiens, UniProt P11712); experiment: Inhibition of CYP2C9 in human liver microsomes using diclofenac as substrate incubated for 10 mins by LC-MS analysis
Sequence of Cytochrome P450 2C9 (P11712 whole entry): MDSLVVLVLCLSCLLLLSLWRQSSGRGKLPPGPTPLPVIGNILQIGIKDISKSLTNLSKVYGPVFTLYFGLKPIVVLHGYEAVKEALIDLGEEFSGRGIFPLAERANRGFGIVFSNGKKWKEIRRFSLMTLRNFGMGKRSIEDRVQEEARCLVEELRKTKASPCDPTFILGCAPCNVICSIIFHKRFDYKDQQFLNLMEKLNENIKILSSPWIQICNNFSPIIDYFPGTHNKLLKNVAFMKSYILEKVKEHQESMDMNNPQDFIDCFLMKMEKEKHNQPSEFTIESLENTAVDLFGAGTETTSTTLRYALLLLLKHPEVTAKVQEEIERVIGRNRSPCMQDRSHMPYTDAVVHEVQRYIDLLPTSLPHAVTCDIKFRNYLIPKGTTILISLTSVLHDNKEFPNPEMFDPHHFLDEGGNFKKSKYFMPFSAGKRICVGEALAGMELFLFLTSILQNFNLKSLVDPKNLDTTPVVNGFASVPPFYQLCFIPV

Cytochrome P450 2D6 = Cytochrome P450 2D6 (Homo sapiens, UniProt P10635); experiment: Inhibition of CYP2D6 in human liver microsomes using dextromethorphan as substrate incubated for 7 mins by LC-MS analysis
Sequence of Cytochrome P450 2D6 (P10635 whole entry): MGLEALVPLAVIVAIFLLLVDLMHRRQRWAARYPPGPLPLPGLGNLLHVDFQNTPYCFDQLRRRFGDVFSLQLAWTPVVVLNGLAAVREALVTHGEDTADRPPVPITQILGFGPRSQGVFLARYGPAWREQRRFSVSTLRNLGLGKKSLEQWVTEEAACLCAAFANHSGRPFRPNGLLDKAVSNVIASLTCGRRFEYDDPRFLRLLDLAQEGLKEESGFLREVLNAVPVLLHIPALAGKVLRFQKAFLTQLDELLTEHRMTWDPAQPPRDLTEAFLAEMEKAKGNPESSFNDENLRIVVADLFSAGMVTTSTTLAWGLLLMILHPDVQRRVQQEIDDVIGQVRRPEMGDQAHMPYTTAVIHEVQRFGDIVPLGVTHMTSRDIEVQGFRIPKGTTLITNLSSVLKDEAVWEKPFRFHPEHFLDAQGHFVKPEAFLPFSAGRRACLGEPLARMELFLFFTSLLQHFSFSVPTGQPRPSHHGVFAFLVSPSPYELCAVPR

Cytochrome P450 3A4 = Cytochrome P450 3A4 (Homo sapiens, UniProt P08684); experiment: Inhibition of CYP3A4 in human liver microsomes using midazolam as substrate incubated for 5 mins by LC-MS analysis
Sequence of Cytochrome P450 3A4 (P08684 whole entry): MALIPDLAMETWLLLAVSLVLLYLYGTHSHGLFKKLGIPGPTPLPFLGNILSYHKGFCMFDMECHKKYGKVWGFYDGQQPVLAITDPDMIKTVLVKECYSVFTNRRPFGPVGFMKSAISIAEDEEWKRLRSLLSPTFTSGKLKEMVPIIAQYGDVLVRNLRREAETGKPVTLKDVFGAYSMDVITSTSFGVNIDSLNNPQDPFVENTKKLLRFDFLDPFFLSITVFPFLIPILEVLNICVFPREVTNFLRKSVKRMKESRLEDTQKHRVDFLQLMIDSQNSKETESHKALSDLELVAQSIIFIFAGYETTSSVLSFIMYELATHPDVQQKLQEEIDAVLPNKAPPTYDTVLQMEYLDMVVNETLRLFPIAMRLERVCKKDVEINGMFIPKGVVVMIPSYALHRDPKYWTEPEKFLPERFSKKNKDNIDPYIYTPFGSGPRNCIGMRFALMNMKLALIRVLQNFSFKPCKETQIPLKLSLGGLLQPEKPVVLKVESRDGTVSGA

[10] = target: T5, Pancreatic triacylglycerol lipase (Sus scrofa) (UniProt P00591); experiment: Inhibition of porcine pancreatic lipase at 30 uM
T5 sequence (whole entry): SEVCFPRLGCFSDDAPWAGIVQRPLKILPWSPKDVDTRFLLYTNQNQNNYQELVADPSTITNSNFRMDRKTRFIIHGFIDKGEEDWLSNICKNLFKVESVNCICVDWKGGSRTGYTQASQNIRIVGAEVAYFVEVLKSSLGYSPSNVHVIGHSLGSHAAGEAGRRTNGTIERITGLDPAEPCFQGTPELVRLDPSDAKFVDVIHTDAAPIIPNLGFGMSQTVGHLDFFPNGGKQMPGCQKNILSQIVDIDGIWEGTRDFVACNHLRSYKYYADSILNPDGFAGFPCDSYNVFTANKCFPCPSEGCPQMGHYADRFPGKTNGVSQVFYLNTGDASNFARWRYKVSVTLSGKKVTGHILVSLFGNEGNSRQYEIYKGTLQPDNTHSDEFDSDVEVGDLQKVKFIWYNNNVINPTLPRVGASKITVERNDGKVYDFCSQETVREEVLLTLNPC

[11] = Metabolic stability in mouse liver microsomes assessed as residual compound at 3 uM preincubated for 2 mins followed by NADPH addition measured after 10 mins by LC-MS analysis; type: ADME; settings: read-out: Stability
[12] = target: T6, Nuclear receptor subfamily 1 group I member 2 (Homo sapiens, UniProt O75469); experiment: Transactivation of human PXR expressed in human HepG2 cells after […] by luciferase reporter gene assay; type: ADME, cell-based
T6 sequence (O75469 whole entry): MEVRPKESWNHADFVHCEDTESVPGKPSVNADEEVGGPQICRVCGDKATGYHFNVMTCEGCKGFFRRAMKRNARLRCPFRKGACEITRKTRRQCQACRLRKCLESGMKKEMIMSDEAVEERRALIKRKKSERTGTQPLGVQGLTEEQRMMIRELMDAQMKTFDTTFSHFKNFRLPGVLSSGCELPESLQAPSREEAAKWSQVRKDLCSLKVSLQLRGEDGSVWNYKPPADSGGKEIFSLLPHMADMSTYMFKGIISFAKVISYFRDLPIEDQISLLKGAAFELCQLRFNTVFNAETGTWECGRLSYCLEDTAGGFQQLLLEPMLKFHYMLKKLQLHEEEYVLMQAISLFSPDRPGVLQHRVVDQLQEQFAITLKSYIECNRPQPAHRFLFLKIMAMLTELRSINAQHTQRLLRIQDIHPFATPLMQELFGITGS

[13] = Half life in mouse at 1 mg/kg, iv; type: ADME, organism-based; settings: in vivo
[14] = Half life in mouse at 10 mg/kg, po; type: ADME, organism-based; settings: in vivo
[15] = Half life in mouse at 10 mg/kg, ip; type: ADME, organism-based; settings: in vivo
[16] = AUC(infinity) in mouse at 10 mg/kg, po; type: ADME, organism-based; design: dose 10 mg/kg, route oral, time infinity; settings: in vivo
[17] = Cmax in mouse at 1 mg/kg, iv; type: ADME, organism-based; design: dose 1 mg/kg, route intravenous; settings: in vivo
[18] = Cmax in mouse at 10 mg/kg, po; type: ADME, organism-based; design: dose 10 mg/kg, route oral; settings: in vivo
[19] = Cmax in mouse at 10 mg/kg, ip; type: ADME, organism-based; design: dose 10 mg/kg, route intraperitoneal; settings: in vivo
[20] = Tmax in mouse at 10 mg/kg, po; type: ADME, organism-based; settings: in vivo
[21] = Tmax in mouse at 10 mg/kg, ip; type: ADME, organism-based; settings: in vivo
Mus musculus [22] = experiment: AUC(infinity) in mouse at 1 mg/kg, iv; type: ADME, organism-based; design: dose 1 mg/kg, route intravenous, time infinity; settings: in vivo
Mus musculus [23] = experiment: AUC(infinity) in mouse at 10 mg/kg, ip; type: ADME, organism-based; design: dose 10 mg/kg, time infinity, route intraperitoneal; settings: in vivo
[24] = Clearance in mouse at 1 mg/kg, iv; type: ADME, organism-based; settings: in vivo
[25] = Volume of distribution at steady state in mouse at 1 mg/kg, iv; type: ADME, organism-based; settings: in vivo, read-out: Vdss
[26] = Oral bioavailability in mouse at 10 mg/kg; type: ADME, organism-based; settings: in vivo
Mus musculus [27] = experiment: Bioavailability in mouse at 10 mg/kg, ip; type: ADME, organism-based; settings: in vivo

IC50 [1]: 14.3 nM
IC50 [2]: 2.4 nM
inhibition [3]: inactive
IC50 [5]: 40 nM
Structure (SMILES): O=C(O)CN(c1cccc(-c2cccc(Cl)c2Cl)c1)S(=O)(=O)c1ccc(OC(F)F)cc1
inhibition (Mus musculus [4]): Active

IC50 [1]: 60 nM
IC50 [2]: 17 nM
Ratio IC50 [6]: 4
remaining at 10 min, 3 µM [7]: 80%
remaining at 10 min, 3 µM [8]: 100%
IC50 (Cytochrome P450 2C19): 40000 nM
IC50 (Cytochrome P450 2C9): 40000 nM
IC50 (Cytochrome P450 2D6): 40000 nM
IC50 (Cytochrome P450 3A4): 30000 nM
Structure (SMILES): O=C(O)CN(Cc1cccc(-c2ccccc2OC(F)(F)F)c1)S(=O)(=O)c1ccc(OC(F)F)cc1
IC50 [9]: 11000 nM

inhibition [10]: inactive
inhibition [3]: inactive
IC50 [5]: 40 nM
remaining at 10 min, 3 µM [7]: 79%
remaining at 10 min, 3 µM [8]: 70%
remaining at 10 min, 3 µM [11]: 77%
Activity [12]: 140%
half-life [13]: 34.8 min
half-life [14]: 59.4 min
half-life [15]: 79.8 min
AUC(0-inf) [16]: 1.52 µM·h
Cmax [17]: 274 nM
Cmax [18]: 941 nM
Cmax [19]: 2860 nM
Tmax [20]: 30 min
Tmax [21]: 37.8 min
AUC (Mus musculus [22]): 0.173 µM·h
AUC (Mus musculus [23]): 5.784 µM·h
clearance [24]: 169 mL/min/kg
Vd [25]: 7.42 L/kg
bioavailability [26]: 88%
F (Mus musculus [27]): 100%
Structure (SMILES): CC1(C)CCc2cc(S(=O)(=O)N(CC(=O)O)C3(c4cccc(-c5cc(Cl)cc(Cl)c5)c4)CCC3)ccc2O1
